Compound activity as filed in PubChem BioAssay.
An excerpt weighted towards active compounds, which were near 4.1% of everything screened.
KCNQ1 act – human KCNQ1 channel potentiation or activation | AID 2648 | CHO-K1 KCNQ1, thallium flux FluxOR fluorescence; active compounds read high | B-score at 10 µM | actives 0.35% (n = 310,000) | P51787;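 active = fluorescence ratio B-score, a plate-corrected score, at least three library SD, with initial intensity B-score within 5 SD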
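Test system: CHO-K1 cells stably expressing KCNQ1 / Medium: assay buffer / Also added: depolarizing K+/Tl+ stimulus, K2SO4 and Tl2SO4 each 12.5 mM in 5x stock / Incubation: 90 min dye loading and 20 min compound exposure, both at room temperature / Signal: thallium influx via FluxOR fluorescence, kinetic imaging / Evaluation: B score of baseline-normalized fluorescence ratio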
KCNK3 inh – human KCNK3 channel inhibition, primary screen | O14649 | AID 602410 | B-score at 10 µM | actives 0.84% (n = 340,000) | CHO-KCNK3 thallium flux, FluxOR fluorescence; active compounds read low;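 active = B-score under library mean minus 4 SD, starting fluorescence ratio at most library mean plus 5 SD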;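 also: more negative B-score means stronger inhibition of thallium flux through KCNK3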
KCNQ1 block – human KCNQ1 channel inhibition; AID 2642; actives 1.3% (n = 310,000); CHO-K1 KCNQ1, FluxOR thallium flux fluorescence; active compounds read high; B-score at 10 µM; P51787;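 active = compounds whose thallium flux B-score, printed positive for inhibition, exceeds three library SD while starting fluorescence stays within three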;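 also: channel opened by potassium depolarization with thallium stimulus after 20 min compound exposure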
KCNK9 inh – inhibitors of human KCNK9 two-pore domain potassium channel; B-score at 10 µM; actives 1.2% (n = 310,000); HEK293 KCNK9, FluxOR thallium flux fluorescence; active compounds read low; Q9NPC2; AID 488922;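 active = ratio B-score over 3 SD below the library mean, with starting fluorescence within 5 SD of its mean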;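 also: negative B-score means less thallium flux so channel inhibition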
hERG rescue – hERG (human) protection from proarrhythmic block; CHO-hERG, FluxOR thallium flux, dofetilide IC70 present; activation (rescue from dofetilide block), less the hit threshold, % at 10 µM; Q12809; actives 0.51% (n = 310,000);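 active = activation above the mean of controls blocked by dofetilide plus 5 SD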;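 also: thallium influx through hERG after potassium depolarization seen as dye fluorescence rise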
Cl transport mod – modulators of human KCC2 chloride dependent transport. KCC2 cells, thallium flux FluoZin-2 fluorescence. Q9H2X9. AID 1456. actives 2.2% (n = 190,000). B-score of Tl+ flux slope (higher = more flux/activation; lower = inhibition) at 10 µM;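 active = thallium flux slope and its plate-corrected score both differing from the plate sample mean at a set confidence after two filtering rounds, in either direction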;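 also: slope of fluorescence scaled to starting intensity during 10 to 20 s after thallium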
KCNQ1 inh valid – human KCNQ1 channel inhibition, validation assay; shares compounds with KCNQ1 block; KCNQ1 cell line, FluxOR thallium flux fluorescence; inhibition, % at 10 µM; actives 93% (n = 1,600);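 active = primary screen active, with duplicate mean exceeding buffer control mean plus 3 SD of buffer wells, cut at about 28% in these data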
CHO KCNQ1 ctr – activity in parental CHO cells lacking KCNQ1 | shares compounds with KCNQ1 block | parental CHO-K1, FluxOR thallium flux fluorescence ratio; active compounds read low; zero means no signal rise above baseline | fluorescence ratio (Tl flux) at 10 µM | actives 21% (n = 1,600) | AID 588366;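 active = mean of duplicate thallium-flux fluorescence ratios in parental host cells more than 5 SD below the buffer control mean, cut at about 0.38 in these data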;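 also: ratio is peak minus minimum fluorescence divided by baseline fluorescence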
KCNQ1 ephys val – blocks human KCNQ1 current in automated patch clamp | calls only at 10 µM | actives 20% (n = 490) | KCNQ1-CHO cells | shares compounds with KCNQ1 block;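 active = KCNQ1 current drop exceeding 3 SD of negative control wells, seen in both duplicate runs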;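 also: steady state current during a 2 s step from -80 to +40 mV; negative values mean current inhibition and positive values mean potentiation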
KCNQ2 inh – KCNQ1 inhibitor that also blocks rat KCNQ2 channel; shares compounds with KCNQ1 block; KCNQ2 cells, FluxOR thallium flux fluorescence; inhibition, % at 10 µM; actives 71% (n = 1,600); AID 651746;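 active = mean percent inhibition of the KCNQ2 thallium signal more than 5 SD above the buffer-only control wells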;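 also: KCNQ2 expressed in CHO cells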
KCNQ1-KCNE1 inh – selectivity of KCNQ1 inhibitors: inhibition of human KCNQ1/KCNE1 channel | shares compounds with KCNQ1 block | KCNQ1/KCNE1 cells, FluxOR thallium flux fluorescence | inhibition, % at 10 µM | actives 77% (n = 1,600) | AID 652147;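 active = mean percent inhibition of duplicate wells above the buffer-only control mean plus 3 SD of those controls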
Numbers stand for hits; . = inactive; / = not tested or not shown; + = active, no number.

SMILES	KCNQ1 act	KCNK3 inh	KCNQ1 block	KCNK9 inh	hERG rescue	Cl transport mod	KCNQ1 inh valid	CHO KCNQ1 ctr	KCNQ2 inh	KCNQ1-KCNE1 inh	others
COC(=O)C1CCCCN1C(=O)c1cc(COc2cccc3cnccc23)on1 (stereo not given)	.	.	9	.	.	/	25	.	75%	.
Cc1cc(/C=C(\C#N)C(=O)NC2CCCCCC2)c(C)[nH]1	.	.	.	.	.	.	/	/	/	/
COc1ccc(C(CNC(=O)c2ccc(-c3cccc(C(F)(F)F)c3)o2)N2CCOCC2)cc1 (stereo not given)	.	.	.	.	.	/	/	/	/	/
O=C(N/N=C/c1cccs1)c1ccccn1	.	.	.	.	.	.	/	/	/	/
O=C(Nc1ccc(Br)cc1)Nc1ccccc1F	.	.	7	.	.	.	52	.	.	.
CCC(=O)N(CCc1ccc(OC)c(OC)c1)Cc1cc2ccc(C)cc2n2nnnc12	.	.	.	.	.	.	/	/	/	/
COc1cccc(-c2ccc3c(c2)C2CC3CCN2C(C)=O)c1 (stereo not given)	/	.	/	/	/	/	/	/	/	/
CCCCCCNC(=O)C(C#N)c1nc2ccccc2nc1N1CCCC1 (stereo not given)	.	.	9	.	.	.	+	0.195	.	.
C=CCSc1nc2sc3c(c2c(=O)n1-c1ccc(C)cc1)CCN(C)C3	.	.	.	.	.	/	/	/	/	/
CCOC(=O)CC1CCCCN1C(=O)c1cc(COc2cccc3cnccc23)on1 (stereo not given)	.	.	11	.	.	/	136	.	92%	58%	KCNQ1 ephys val=.
O=C(NCCC(=O)N1CCN(Cc2c(F)cccc2Cl)CC1)c1ccc(Cl)cc1	/	.	/	/	/	/	/	/	/	/
COc1ccc(N(CC(=O)NC2CC3CCC2C3)S(=O)(=O)c2ccccc2)cc1Cl (stereo not given)	.	.	7	.	.	/	113.5	.	.	125.5%	KCNQ1 ephys val=+
CCC(C)NC(=O)CCc1c(C)nc2nc(-c3cc(OC)cc(OC)c3)nn2c1C (stereo not given)	.	.	8	.	.	.	+	.	.	.	KCNQ1 ephys val=.
Cc1ccccc1NC(=O)Nc1ccc(C(F)(F)F)cc1	.	.	6	.	.	.	134	.	101%	.	KCNQ1 ephys val=.
O=C(Cn1c(-c2ccccc2)noc1=O)Nc1ccc(S(=O)(=O)N2CCOCC2)cc1	.	.	.	.	.	.	/	/	/	/
O=C(c1ccccc1)C(CN1CCCCC1)c1ccccc1 (stereo not given)	/	.	/	/	/	/	/	/	/	/
CCCCn1c(N)c(N(CC(C)C)C(=O)C2CCN(S(=O)(=O)c3ccc(C)cc3)CC2)c(=O)[nH]c1=O	.	.	.	.	.	/	/	/	/	/
CN(C)CCNC(C(=O)Nc1cc(Cl)cc(Cl)c1)c1ccccc1 (stereo not given)	.	.	.	.	.	.	/	/	/	/
O=C(C[C@H]1C/C=C\CC[C@@H](Cc2ccc(F)cc2)C(=O)O[C@@H](c2ccccc2)CNC1=O)N[C@@H](CO)Cc1ccccc1	/	.	/	/	/	/	/	/	/	/
CC1Sc2ccc(S(=O)(=O)N3CCC(C(=O)Nc4cccc(Cl)c4)CC3)cc2NC1=O (stereo not given)	.	.	11	.	.	/	150	.	129%	160%
CC1C(=O)N2CCCc3cc(NC(=O)C(=O)NCCc4c[nH]c5ccccc45)cc1c32 (stereo not given)	.	.	10	.	.	/	26	.	87%	57%
Cc1ccc(NC(=O)C2CCN(S(=O)(=O)c3ccc4c(c3)NC(=O)C(C)S4)CC2)cc1C (stereo not given)	.	.	8	.	.	/	138	.	117%	128%	KCNQ1 ephys val=.
O=C(NCCS(=O)(=O)N1CCCCCC1)c1ccccc1	.	.	.	.	.	/	/	/	/	/
CN1C2CCC1/C(=C/c1cccn1C)C(=O)/C2=C\c1cccn1C	.	.	17	.	.	.	+	0.142	.	.
COc1cccc(NC(=O)c2nc(S(C)(=O)=O)ncc2Cl)c1	.	.	7	.	.	/	.	.	.	51.5%
SMILES	KCNQ1 act	KCNK3 inh	KCNQ1 block	KCNK9 inh	hERG rescue	Cl transport mod	KCNQ1 inh valid	CHO KCNQ1 ctr	KCNQ2 inh	KCNQ1-KCNE1 inh	others
COCCN1CCN(c2cc(-c3ccccc3)nc3cc(-c4cccc(F)c4)nn23)CC1	.	.	6	.	.	.	118	0.34	133%	156%
COc1ccc(-n2c(-c3ccccc3)nnc2-c2ccc(Cl)cc2)cc1	.	.	.	.	.	/	/	/	/	/
CC(C)c1ccc(NC(=O)c2cc(S(=O)(=O)NCC3COc4ccccc4O3)ccc2F)cc1 (stereo not given)	.	.	7	.	.	.	95.0	.	116.3%	159.0%	KCNQ1 ephys val=.
O=C(Nc1nc2c(F)cc(F)cc2s1)C1CC1	.	.	.	.	.	/	/	/	/	/
Cc1ccc(N(C(=O)c2ccco2)C(C(=O)NC2CCCC2)c2ccco2)c(C)c1 (stereo not given)	.	.	7	.	.	/	82	.	76%	61%
O=C(Nc1ccc(C(F)(F)F)cc1)c1ccc2nc[nH]c2c1	.	.	6	.	.	.	78	.	86%	.
O=C(NC(=S)Nc1cccnc1)c1cccc(Br)c1	.	.	.	.	.	/	/	/	/	/
COc1cc(NS(=O)(=O)c2cc(NC(C)=O)ccc2OC)c(OC)cc1NC(=O)c1ccccc1	/	.	/	/	/	/	/	/	/	/
CC(=O)c1cccc(NC(=O)c2ccc3c(c2)CCN3S(=O)(=O)c2ccccc2)c1	.	.	6	.	.	/	65	.	.	78%
COc1cc(C)nc(N(Cc2ccccc2)S(=O)(=O)c2ccc(C)cc2)n1	.	.	7	.	.	.	70	.	101%	76%
COc1ccc(S(=O)(=O)N2CCN(C(=S)Nc3ccc(S(N)(=O)=O)cc3)CC2)cc1	.	.	.	.	.	/	/	/	/	/
Cc1ccc(-c2nc3ccc([N+](=O)[O-])cc3[nH]2)cc1	.	.	.	.	.	.	/	/	/	/
Cc1cccc(NC(=O)c2cc(-c3ccc(C)s3)nc3ccccc23)n1	.	.	6	-7.2	.	.	92	.	98%	149%	KCNQ1 ephys val=.
COc1ccc(CC(=O)Nc2cccc(-c3nnc(-c4cccc(C)c4)o3)c2)cc1OC	.	.	10	.	.	.	144	0.32	132%	98%
